Screening results from PubChem BioAssay.
The list is not random: actives were taken first. Their share in the collection is about 2.2%.
M1 PAM: positive allosteric modulators of human M1 muscarinic receptor | P11229 | actives 0.088% (n = 360,000) | CHO-K1 hM1, Fluo-8 calcium fluorescence, ACh EC20; 0% = ACh EC20, 100% = maximal ACh | activation, % at 3 µM | AID 588819; in the data active = activation above about 19%, passing the limit was not always enough
Target sequence (P11229 whole entry, looked up): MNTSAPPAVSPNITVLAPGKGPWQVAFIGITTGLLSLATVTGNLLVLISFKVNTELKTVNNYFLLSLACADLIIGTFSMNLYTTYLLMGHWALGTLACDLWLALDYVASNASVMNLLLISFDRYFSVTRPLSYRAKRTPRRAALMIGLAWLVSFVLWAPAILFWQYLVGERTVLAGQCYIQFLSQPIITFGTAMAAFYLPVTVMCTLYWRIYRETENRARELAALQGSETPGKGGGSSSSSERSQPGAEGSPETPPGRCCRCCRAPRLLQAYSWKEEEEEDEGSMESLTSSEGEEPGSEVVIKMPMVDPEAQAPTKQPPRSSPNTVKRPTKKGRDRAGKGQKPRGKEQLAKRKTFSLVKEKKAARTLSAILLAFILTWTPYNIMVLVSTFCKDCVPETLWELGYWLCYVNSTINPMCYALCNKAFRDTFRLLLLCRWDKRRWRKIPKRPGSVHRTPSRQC
M1 ag: human M1 muscarinic receptor agonism; AID 588814; activation, % at 3 µM; P11229; actives 0.33% (n = 360,000); CHO-K1 hM1, Fluo-8 calcium fluorescence, agonist mode; 0% DMSO, 100% acetylcholine EC100;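 active = activation above the run's mean compound activation plus 3 SD, cut at about 16% in these data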;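 note: peak over basal fluorescence ratio within a 140 s kinetic read after compound addition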
M5 ag: agonists of human muscarinic M5 receptor (CHRM5); CHO-K1 hM5 cells, Fluo-8 calcium fluorescence; 0% DMSO wells, 100% maximal acetylcholine response; activation, % at 3 µM; actives 0.19% (n = 360,000);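 active = activation above the run's mean over test compounds plus 3 SD, cut at about 23% in these data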;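 note: signal is peak over basal fluorescence ratio across the kinetic read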
M5 antag: CHRM5 antagonism in calcium assay | actives 0.59% (n = 360,000) | CHO-hM5 cells, Fluo-8 calcium fluorescence, ACh EC80 | inhibition, % at 3 µM;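 active = inhibition above a per-plate cutoff, the mean of that plate's test compounds plus 3 SD, cut at about 27% in these data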;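 note: 0% = acetylcholine EC80 with DMSO and 100% = DMSO without agonist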
CHRM1 antagonist: antagonists of human M1 muscarinic receptor; P11229; CHO-K1 hM1, Fluo-8 calcium fluorescence, ACh EC80 antagonist; inhibition, % at 3 µM; actives 1.3% (n = 360,000);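 active = percent inhibition above its own plate's cutoff, namely the mean of that plate's compound wells plus 3 SD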;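 note: peak over basal fluorescence ratio during 140 s after agonist addition; 0% = ACh EC80 plus DMSO and 100% = DMSO alone without agonist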
M5 PAM: CHRM5 positive allosteric modulation. P08912. actives 0.3% (n = 360,000). CHO-K1 hM5, Fluo-8 calcium, ACh EC20 PAM; 0% = ACh EC20, 100% = ACh EC100. activation, % at 3 µM;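 active = activation above the run cutoff, the mean activation of all test compounds plus 3 SD, cut at about 18% in these data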
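Assay system – human M5 receptor in CHO-K1 cells · Read-out – % activation, ACh-normalized · Technique – Fluo-8 calcium fluorescence · Dosing – single-point, 3 µM nominal · Incubation – Fluo-8 loading 80 min at 37 °C plus 30 min room temperature · Repeats – singlicate, one well per test compound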
An asterisk follows results filed as active.

SMILES	M1 PAM	M1 ag	M5 ag	M5 antag	CHRM1 antagonist	M5 PAM
COCc1cc(C)nc(SCC[N+](C)(C)CC(=O)c2ccc(Br)cc2)c1C#N	-25.8	-7.8	-19.9	8.8	70.4*	-4.1
CN(C)CCNC(=O)c1ccc(COc2ccc(Cl)cc2Cl)cc1	-14.0	-4.5	-4.8	0.6	31.4*	-6.7
O=C(CSc1nc(-c2ccccc2)cc(=O)[nH]1)N1CCOCC1	-0.4	-3.1	-4.5	39.7*	-1.9	0.8
O=C(Nc1ccn(CCCNCc2ccccn2)c(=O)n1)OCc1ccccc1	0.6	-9.8	-1.9	7.7	-9.1	-4.9
COc1cccc(C(=O)NCCSCc2ccccc2Cl)c1	26.0	-0.9	-6.3	-7.3	-30.2	18.1*
N#Cc1cc(C(=O)c2ccccc2O)cn(-c2nccs2)c1=O	-23.6	45.4*	68.0*	28.3*	30.8	-20.6
Cc1cc(C)c(NC(=O)CN(C)CC(=O)Nc2cccc(S(=O)(=O)N(C)c3ccccc3)c2)c(C)c1	-13.8	-0.7	3.6	21.5	36.2*	-47.6
Cc1cc(C)[n+]2[nH]c(N)c(N=Nc3ccccc3)c2n1	17.4	-1.0	3.5	-16.8	-22.1	21.8*
CCOC(=O)C1CCCN(C(=S)Nc2ccc(Nc3ccccc3)cc2)C1 (configuration not stated)	-26.3	77.8*	32.0*	1.0	79.5*	-7.6
Cc1nnc2ccc(Oc3ccc(-c4ccccc4)cc3)nn12	-11.7	-2.7	1.3	33.7*	34.3*	-14.6
CC(OC(=O)c1ccc2ncsc2c1)C(=O)Nc1cccc(Cl)c1 (configuration not stated)	-14.5	-4.0	-7.1	15.6	32.3*	-12.8
Cc1ccc(-c2c(C(=O)N/N=C/c3ccsc3)nnn2-c2nonc2N)cc1	0.9	41.5*	26.2*	0.1	-0.6	0.1
CCOc1cc(C)nc(N2CCC(C(=O)NC3CC3)CC2)n1	15.7	-2.4	1.0	-1.8	-7.3	1.3
CCOC(=O)C1CCCN(C(=O)c2cccc3ccccc23)C1 (configuration not stated)	-0.5	9.1	-0.8	8.2	-5.2	-1.6
COC(=O)c1cnc(Nc2nc(C(N)Cc3ccc(OC)cc3)cs2)nc1C(F)(F)F (configuration not stated)	3.1	3.5	3.7	2.1	-3.5	4.4
CCCCN1C(=N)N([C@@H](C)CN2CCC[C@H]2CN2C(N)=NC[C@@H]2Cc2ccccc2)C[C@H]1[C@H](C)CC	-26.0	-10.1	-9.3	4.1	38.7	0.9
Cc1ccc(CCNC(=O)CCn2ccc3cc(S(=O)(=O)N4CCCC4)ccc32)cc1	4.8	-4.0	-2.2	2.0	-13.6	3.1
COc1ccc([C@H]2CC(=O)C=C(c3ccc(Cl)c(C(F)(F)F)c3)C2)cc1OC	15.0	4.1	-2.5	6.8	-1.7	0.5
COCCNC(=O)C(c1cccnc1)N(Cc1ccc(C)cc1)C(=O)Cn1nnc2ccccc21 (configuration not stated)	4.2	-4.1	1.4	2.1	-3.4	2.6
COC(=O)c1ccc(Oc2ccc3nnc(C)n3n2)cc1	1.3	-5.1	2.5	-0.8	9.9	5.2
O=C1C(=Cc2cn(-c3ccccc3)nc2-c2ccc(OCc3ccccc3)cc2)SC(=S)N1CCS(=O)(=O)O	11.9	-1.8	2.4	-6.0	-23.5	0.9
COc1cccc(CCc2nnc(CCC(=O)NC(C)Cc3cccs3)o2)c1 (configuration not stated)	5.2	-1.6	1.8	-4.3	-28.3	5.3
COc1cc(CN(C)Cc2cccc3ccccc23)cc([N+](=O)[O-])c1O	7.1	-3.5	2.4	1.6	-3.0	-1.2
COC(=O)c1ccc(S(=O)(=O)N2CCN(CCO)CC2)n1C	15.0	0.5	5.5	1.4	-18.6	25.0*
CCOC(=O)C1CCCN(C(=O)/C=C/c2cc(OC)c(OC)c(OC)c2)C1 (configuration not stated)	-5.5	23.9*	3.8	8.9	4.9	-5.0
SMILES	M1 PAM	M1 ag	M5 ag	M5 antag	CHRM1 antagonist	M5 PAM
O=C(NCc1ccc2c(c1)OCO2)c1ccc(CN2CCc3ccccc3C2)cc1	-20.1	-5.5	-5.7	3.7	32.2*	1.1
Cc1cc(=O)oc2c3c(cc(OCC(=O)N4CCC[C@H]4C(=O)O)c12)OC(C)(C)CC3	1.3	-2.0	1.8	-2.6	1.4	4.3
CCc1nc2ccc(C(=O)NCc3ccccc3OC)cn2c1N(CCC(C)C)CCN(C)C	-21.4	42.4*	-1.3	3.8	39.1*	-1.6
CCOc1ccc(Br)cc1CC(=O)O	5.5	-1.1	1.5	-1.2	-14.6	3.9
CCCCN1C(=N)N([C@@H](CCC)CN2CCC[C@H]2CN2C(N)=NC[C@@H]2Cc2ccccc2)C[C@H]1Cc1ccccc1	-35.0	-13.3	-12.9	10.4	36.4*	-13.1
CCOC(=O)C1CCCN(C(c2ccccn2)c2c(C)[nH]c3ccccc23)C1 (configuration not stated)	-1.2	27.9*	0.8	0.1	-2.9	-3.9
O=C(Nc1ccc(Oc2ccccc2)nc1)C1CCCCN1Cc1ccc(OCCO)cc1 (configuration not stated)	-1.0	-4.8	-8.0	-3.9	0.8	6.8
COc1ccc(C)cc1NC(=O)CN1C(=O)COc2ccc(C)cc21	21.6	2.4	4.9	-14.0	-34.6	21.6*
CCC(C)N1CNc2c(c(=O)[nH]c(=S)n2-c2cccc(C)c2)C1 (configuration not stated)	11.5	-6.3	9.1	35.3*	-7.1	22.8*
CCc1ccc(N(CC(=O)N2CCCC2)S(C)(=O)=O)cc1	10.2	-1.7	-0.7	2.9	-6.7	-0.6
COc1ccccc1CNCc1ccc(OC)c2ccccc12	-1.4	1.1	5.2	4.5	-1.3	-3.0
COc1cc2[nH]c(C(=O)N3CC(C)OC(C)C3)cc2c(OC)c1OC (configuration not stated)	0.9	-1.6	-1.4	-4.3	0.2	4.1
Cc1ccc(S(=O)(=O)N2CCC(=O)N(CCOC(=O)Nc3cccc(Cl)c3)CC2)cc1	-0.2	-1.5	12.4	-86.0	6.5	30.2*
CCOC(=O)C1CCCN(C(=O)CC(c2ccccc2)c2ccccc2)C1 (configuration not stated)	11.6	-2.3	-0.9	-1.8	-16.3	0.2
CCOc1ccc(NC(=O)NNC(=O)c2cc3ccccc3cc2O)cc1	15.2	0.6	-6.2	1.0	-17.5	-1.3
O=C(Nc1csc([N+](=O)[O-])c1)Nc1c(Cl)cccc1Cl	8.4	4.5	5.6	14.6	0.9	-12.2
CN(CC1CCCN(CCc2ccccc2F)C1)C(=O)c1cc2ccccc2o1 (configuration not stated)	-30.7	-8.9	-3.0	5.9	96.0*	-15.2
CC(C)n1cc(C(=O)c2ccccc2O)cc(C#N)c1=O	16.2	-0.6	3.7	-1.1	-13.4	7.4
COC(=O)c1ccc(COc2ccccc2/C=N/NC(=O)c2cccnc2)cc1	-2.6	-4.1	-0.6	16.2	9.6	-12.7
CCC[C@@H](CN1CCC[C@H]1CN1C(N)=NC[C@@H]1Cc1ccccc1)N1C[C@@H]([C@H](C)CC)N(CCCC2CCCC2)C1=N	-31.1	-10.6	-11.2	13.0	81.6*	-39.6
CC(C)(C)[C@H]1C=C(C(=O)N2CCN(Cc3ccc4c(c3)OCO4)CC2)O[C@@H](OCCCCO)C1	6.4	-3.9	5.0	-24.0	-6.4	20.1*
